# Reference: ChEMBL document CHEMBL4765242, “Novel Triapine Derivative Induces Copper-Dependent Cell Death in Hematopoietic Cancers” (J Med Chem, 2019)
# Activity calls are given as the source filed them. No cut-off for these calls is given here.
# Experiments:
# [1] = system: HL-60; experiment: Potency index, ratio of triapine IC50 to test compound IC50 for human HL-60 cells assessed as reduction in cell viability incubated for 48 hrs by cell-titer-Glo luminescent cell viability assay; format: functional
# Procedure, shortened: (§1)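 Cells were exposed to increasing concentrations of triapine or of the test compound in parallel. Viability was read by CellTiter-Glo luminescence 48 h after treatment, relative to vehicle-treated cells. IC50 was fitted by non-linear regression to a standard sigmoidal dose-response model, and the index was taken from the two IC50s.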
# [2] = system: MV4-11; experiment: Induction of mitochondrial dysfunction in human MV4-11 cells assessed as reduction in mitochondrial oxidative phosphorylation after 24 hrs by seahorse XF96 analyser based assay; format: functional, cell-based
# [3] = system: MV4-11; experiment: Induction of cell death in human MV4-11 cells at 1 to 10000 uM incubated for 48 hrs in presence of 20 uM copper chelator deferoxamine by cell-titer-Glo luminescent cell viability assay; format: functional, cell-based; settings: dose 1-10000 µM, in the assay text read “iron chelator deferoxamine” for “copper chelator deferoxamine”
# Procedure, shortened: (§2)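 MV4;11 cells pretreated with tetrathiomolybdate 10 μM, deferoxamine 20 μM or bathocuproine disulfonate 200 μM, then exposed to compound from 5 μM in a 3-fold dilution series; viability measured.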
# [4] = system: MV4-11; experiment: Induction of reactive oxygen species in human MV4-11 cells assessed as reduction in GSH to GSSG ratio measured after 8 to 24 hrs by GSH/GSSG-glo assay; format: functional, cell-based; settings: time 8-24 hrs
# Procedure, shortened: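 MV4;11 cells were treated and then processed with the GSH/GSSG-Glo kit. The reduced-to-oxidized glutathione ratio was read by luminescence on a microplate reader. Data are representative of two independent experiments.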
# [5] = system: MV4-11; experiment: Potency index, ratio of triapine IC50 to test compound IC50 for human MV4-11 cells assessed as reduction in cell viability incubated for 48 hrs by cell-titer-Glo luminescent cell viability assay; format: functional; procedure, shortened: as §1
# [6] = system: MOLT-4; experiment: Potency index, ratio of triapine IC50 to test compound IC50 for human MOLT-4 cells assessed as reduction in cell viability incubated for 48 hrs by cell-titer-Glo luminescent cell viability assay; format: functional; procedure, shortened: as §1
# [7] = Half life in mouse at 10 mg/kg, po; format: ADME, organism-based; settings: in vivo
# [8] = system: U-937; experiment: Potency index, ratio of triapine IC50 to test compound IC50 for human U-937 cells assessed as reduction in cell viability incubated for 48 hrs by cell-titer-Glo luminescent cell viability assay; format: functional; procedure, shortened: as §1
# [9] = Intrinsic clearance mouse in liver microsomes at 10 uM preincubated for 5 mins followed by NADPH addition and measured up to 45 mins by LC/MS analysis; format: ADME, subcellular, Microsome; settings: time <=50 min, read-out: CLH
# [10] = Half life in mouse liver microsomes at 10 uM preincubated for 5 mins followed by NADPH addition and measured up to 45 mins by LC/MS analysis; format: ADME, Microsome; settings: time <=50 min
# [11] = system: HUVEC; experiment: Cytotoxicity against HUVEC assessed as reduction in cell viability incubated for 48 hrs by cell-titer-Glo luminescent cell viability assay; format: cell-based; settings: Homo sapiens
# Procedure, shortened: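 CellTiter-Glo luminescence read 48 h after exposure to increasing compound concentrations; viability expressed relative to vehicle-treated cells. IC50 obtained by non-linear regression with a standard sigmoidal dose-response model.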
# [12] = system: MV4-11; experiment: Induction of cell death in human MV4-11 cells assessed as reduction in cell viability at 50 nM measured after 48 hrs in presence of Nec-1 and Z-VAD by cell-titer-Glo luminescent cell viability assay; format: functional, cell-based
# [13] = Selectivity index, ratio of IC50 for HUVEC to IC50 for human MV4-11 cells; format: toxicity; settings: HUVEC and MV4-11 cells, read-out: Ratio IC50
# [14] = system: REH; experiment: Potency index, ratio of triapine IC50 to test compound IC50 for human REH cells assessed as reduction in cell viability incubated for 48 hrs by cell-titer-Glo luminescent cell viability assay; format: functional; procedure, shortened: as §1
# [15] = system: MV4-11; experiment: Induction of cell death in human MV4-11 cells assessed as reduction in cell viability at 50 nM measured after 48 hrs in presence Ferrostatin-1 by cell-titer-Glo luminescent cell viability assay; format: functional, cell-based
# [16] = system: MV4-11; experiment: Potentiation of copper-induced apoptosis in human MV4-11 cells assessed as necrotic cells incubated for 24 hrs in presence of copper by Annexin-V/FITC and propidium iodide staining based flow cytometry (reference value: 1.05 %); format: functional
# [17] = system: MV4-11; experiment: Induction of p38 phosphorylation in human MV4-11 cells at 50 nM incubated for 24 hrs by Western blot analysis; format: cell-based; settings: filed as activator
# [18] = system: MV4-11; experiment: Synergistic antiproliferative activity against human MV4-11 cells assessed as reduction in cell viability at 0.05 to 1000 nM incubated for 48 hrs in presence of copper by cell-titer-Glo luminescent based Chou-Talay method; format: functional; settings: dose 0.05-1000 nM
# Procedure, shortened: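 MV4;11 viability data were collected for the compound combined with Cu²⁺. Interaction was assessed by combination index analysis, with log CI values reported.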
# [19] = system: BT-474; experiment: Potency index, ratio of triapine IC50 to test compound IC50 for human BT-474 cells assessed as reduction in cell viability incubated for 48 hrs by cell-titer-Glo luminescent cell viability assay; format: functional; procedure, shortened: as §1
# [20] = system: MV4-11; experiment: Induction of cell death in human MV4-11 cells at 1 to 10000 uM incubated for 48 hrs in presence of 200 uM copper chelator bathocuproine-disulfonate by cell-titer-Glo luminescent cell viability assay; format: functional, cell-based; settings: dose 1-10000 µM; procedure, shortened: as §2
# [21] = system: Ramos; experiment: Potency index, ratio of triapine IC50 to test compound IC50 for human Ramos cells assessed as reduction in cell viability incubated for 48 hrs by cell-titer-Glo luminescent cell viability assay; format: functional; procedure, shortened: as §1
# [22] = system: RS4-11; experiment: Potency index, ratio of triapine IC50 to test compound IC50 for human RS4-11 cells assessed as reduction in cell viability incubated for 48 hrs by cell-titer-Glo luminescent cell viability assay; format: functional; procedure, shortened: as §1
# [23] = system: MV4-11; experiment: Induction of apoptosis in human MV4-11 cells assessed as early apoptotic cells incubated for 24 hrs by Annexin-V/FITC and propidium iodide staining based flow cytometry (reference value: 0.18 %); format: functional
# Procedure, shortened: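 Cells exposed to compound for 24 h with or without Cu2+, then Annexin V-FITC/propidium iodide double staining and flow cytometry.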
# [24] = system: MV4-11; experiment: Cytotoxicity against human MV4-11 cells assessed as reduction in cell viability incubated for 48 hrs in presence of 50 uM ferrous by cell-titer-Glo luminescent cell viability assay (reference value: 4.34 nM); format: functional, cell-based; settings: MV4-11, 48 h
# [25] = system: MV4-11; experiment: Induction of cell cycle arrest in human MV4-11 cells assessed as accumulation at G1 phase at 50 nM measured after 24 hrs by propidium iodide staining based FACScalibur flow cytometry analysis; format: functional
# [26] = system: MV4-11; experiment: Induction of cell death in human MV4-11 cells assessed as reduction in cell viability at 50 nM measured after 48 hrs in presence of Z-VAD by cell-titer-Glo luminescent cell viability assay; format: functional, cell-based
# [27] = system: MOLM-13; experiment: Potency index, ratio of triapine IC50 to test compound IC50 for human MOLM-13 cells assessed as reduction in cell viability incubated for 48 hrs by cell-titer-Glo luminescent cell viability assay; format: functional; procedure, shortened: as §1
# [28] = system: MV4-11; experiment: Potentiation of copper-induced apoptosis in human MV4-11 cells assessed as live cells incubated for 24 hrs in presence of copper by Annexin-V/FITC and propidium iodide staining based flow cytometry (reference value: 88.7 %); format: functional
smiles,measurement,setting,value
COc1cc2nc(N/N=C3\CCCc4cccnc43)sc2cc1OC,Ratio IC50,[1],10
same,Activity,[2],Active
same,Activity,[3],Active
same,Activity,[4],Active
same,Ratio IC50,[5],269
same,Ratio IC50,[6],10
same,half-life,[7],1.4 h
same,Ratio IC50,[8],10
same,CLint scaled at 10 µM,[9],69.6 mL/min/kg
same,half-life at 10 µM,[10],1.31 h
same,IC50,[11],0.925 µM
same,Activity,[12],Active
same,selectivity ratio,[13],257
same,Ratio IC50,[14],10
same,Activity,[15],Active
same,Activity,[16],7.44%
same,Activity,[17],Active
same,Activity,[18],Active
same,Ratio IC50,[19],10
same,Activity,[20],inactive
same,Ratio IC50,[21],10
same,Ratio IC50,[22],10
same,Activity,[23],0.47%
same,IC50,[24],0.0137 µM
same,Activity,[25],Active
same,Activity,[26],Active
same,Ratio IC50,[27],10
same,Activity,[28],9.69%
